# In ChEMBL document CHEMBL4325822, “Discovery of a tetrazolyl β-carboline with in vitro and in vivo osteoprotective activity under estrogen-deficient conditions” (Medchemcomm, 2018):
# Calls of active or inactive are those of the source. The calls are words filed in the database; no cut-off is given here.
# Columns and labels:
# [1] = Induction of osteoblast differentiation in Sprague-Dawley rat calvarial osteoblasts assessed as alkaline phosphatase activity after 48 hrs using PNPP as substrate by spectrophotometric method; assay type: functional, cell-based; details: Rattus norvegicus, Sprague-Dawley, Calvarial osteoblast, 48 h; read-out: EC50
# In short: (§1)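 Calvarial osteoblasts at 2 × 10³ cells/well. Treated 48 h with varied concentrations in differentiation medium (5% charcoal-treated FBS, 10 mM β-glycerophosphate, 50 µg·mL⁻¹ ascorbic acid). Total ALP read with PNPP substrate at 405 nm. Cell-free wells check for compound interference with substrate or absorbance.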
# [2] = Induction of osteoblast differentiation in Sprague-Dawley rat calvarial osteoblasts assessed as alkaline phosphatase activity at 10 pM after 48 hrs using PNPP as substrate by spectrophotometric method relative to control; assay type: functional; in short: as §1
# [3] = Induction of osteoblast differentiation in Sprague-Dawley rat calvarial osteoblasts assessed as alkaline phosphatase activity at 1 nM after 48 hrs using PNPP as substrate by spectrophotometric method relative to control; assay type: functional; in short: as §1
# [4] = Induction of osteoblast differentiation in Sprague-Dawley rat calvarial osteoblasts assessed as alkaline phosphatase activity at 10 nM after 48 hrs using PNPP as substrate by spectrophotometric method relative to control; assay type: functional; in short: as §1
# Calvarial osteoblast [5] = test: Cytotoxicity against Sprague-Dawley rat calvarial osteoblasts assessed as reduction in cell viability at 0.000001 to 1 uM after 48 hrs by MTT assay; assay type: cell-based
# In short: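 Osteoblasts came from pooled calvaria of 1-2-day-old Sprague-Dawley pups, isolated by sequential dispase/collagenase digestion. Cells were exposed to compound at 1 pM to 1 µM for 48 h, and viability was measured by MTT.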
# Calvarial osteoblast [6] = test: Osteogenic activity in Sprague-Dawley rat calvarial osteoblasts assessed as mineralized nodule formation at 10 nM after 21 days by alizarin red-S staining based light microscopic method; assay type: functional, cell-based
# In short: (§2)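 Osteoblasts at 10,000–15,000 cells/cm² in duplicate plates, 21 days in differentiation medium, medium changed every 48 h. Cells fixed in 4% PFA, stained with alizarin red-S (40 mM, pH 4.5, 30 min) and photographed. Stain extracted with 10% acetic acid, pH brought to 4.5 with ammonium hydroxide, read at 405 nm, normalized to cell number.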
# Calvarial osteoblast [7] = test: Osteogenic activity in Sprague-Dawley rat calvarial osteoblasts assessed as mineralized nodule formation at 10 nM after 21 days by alizarin red-S staining based colorimetric method; assay type: functional; in short: as §2
# [8] = Increase in BMP2 mRNA expression in Sprague-Dawley rat calvarial osteoblasts at 10 nM by RT-PCR method relative to control; assay type: functional, Calvarial osteoblast
# In short: (§3)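 Primary calvarial osteoblasts were lysed in TRIzol after treatment, and total RNA was extracted. Transcripts were quantified by real-time PCR using the comparative CT (ΔΔCT) method.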
# [9] = Increase in OCN mRNA expression in Sprague-Dawley rat calvarial osteoblasts at 10 nM by RT-PCR method relative to control; assay type: functional, Calvarial osteoblast; in short: as §3
# [10] = Increase in Runx2 mRNA expression in Sprague-Dawley rat calvarial osteoblasts at 10 nM by RT-PCR method relative to control; assay type: functional, Calvarial osteoblast
# Calvarial osteoblast [11] = test: Increase in Runx2 protein expression in Sprague-Dawley rat calvarial osteoblasts at 10 nM after 48 hrs by Western blot analysis; assay type: functional, cell-based
# In short: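 Rat calvarial osteoblasts (pooled 1–2-day pups, collagenase/dispase digests) at 60–70% confluence treated 48 h. Whole-cell lysates immunoblotted with primary antibody overnight at 4 °C, then HRP secondary, with ECL detection. Densitometry gives fold change normalized to β-actin versus untreated cells. Mean ± SEM of three independent experiments.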
# Calvarial osteoblast [12] = test: Increase in BMP2 protein expression in Sprague-Dawley rat calvarial osteoblasts at 10 nM after 48 hrs by Western blot analysis; assay type: functional, cell-based
# In short: (§4)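 Rat calvarial osteoblasts at 60-70% confluence were treated 48 h. Whole-cell lysates were blotted, blocked in 5% milk, and probed with primary antibody overnight at 4 °C, then with HRP secondary and ECL detection. Densitometry was normalized to β-actin; fold change versus untreated cells, three independent experiments, mean ± SEM.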
# Calvarial osteoblast [13] = test: Increase in OCN protein expression in Sprague-Dawley rat calvarial osteoblasts at 10 nM after 48 hrs by Western blot analysis; assay type: functional, cell-based; in short: as §4
# [14] = Induction of osteoblast differentiation in Sprague-Dawley rat calvarial osteoblasts assessed as alkaline phosphatase activity at 100 nM after 48 hrs using PNPP as substrate by spectrophotometric method relative to control; assay type: functional; in short: as §1
compound,measurement,setting,value
COC(=O)c1cc2c([nH]c3ccccc32)c(C(c2nnnn2C2CCCCC2)N2CCN(C)CC2)n1 (configuration not stated),EC50,[1],530 nM
same,Emax at 10 pM,[2],30%
COC(=O)c1cc2c([nH]c3ccccc32)c(C=O)n1,EC50,[1],545 nM
same,Emax at 0.001 µM,[3],24%
CCOC(=O)c1cc2c([nH]c3ccccc32)c(C(NCc2ccc(OC)cc2)c2nnnn2C(C)(C)C)n1 (configuration not stated),Emax at 0.01 µM,[4],75%
same,EC50,[1],1200 nM
same,Activity,Calvarial osteoblast [5],Non-Toxic
same,Activity,Calvarial osteoblast [6],Active
same,Activity,Calvarial osteoblast [7],52%
same,fold change (FC),[8],1.8 - 4.6
same,fold change (FC),[9],1.8 - 4.6
same,fold change (FC),[10],1.8 - 4.6
same,Activity,Calvarial osteoblast [11],Active
same,Activity,Calvarial osteoblast [12],Active
same,Activity,Calvarial osteoblast [13],Active
CCOC(=O)c1cc2c([nH]c3ccccc32)c(C(c2nnnn2C(C)(C)C)N2CCN(CC)CC2)n1 (configuration not stated),EC50,[1],936 nM
same,Emax at 0.1 µM,[14],14%
